Measured values of several laboratories.
Each line is one published result; the experiments were not run side by side.
Target: Casein kinase I isoform gamma-2 (CSNK1G2, Homo sapiens, UniProt P78368)

With `NS(=O)(=O)c1cc(NC(=O)Cc2ccccc2)ccc1Oc1cccc(Cl)c1` the remaining binding was 100% (cell-free assay; competition with immobilised ligand; 1 µM).
With `COc1cc2ncnc(Nc3ccc(Oc4ccccc4)c(C)c3C)c2cc1OC` the inhibition was 1% (enzyme activity; inhibitor; 1 µM).
For `O=C1Nc2ccc(Cl)cc2C1=Cc1cc(Cl)c(O)c(Cl)c1`, the remaining signal was 83.5% (cell-free assay; 0.5 µM).
`O=C(Nc1cnn(-c2csc(C(=O)NC3COC3)c2)c1)Nc1ccccc1Cl` gave a remaining activity of 98.5% (enzyme activity; inhibitor; 5 µM).
`Cc1cnc(NC2CCOCC2)nc1-n1cnc(C(=O)NC(CN)c2cc(F)cc(Cl)c2)c1` (stereo not shown) has a remaining activity of 53% (enzyme activity; inhibitor; radiometric; 1 µM).
`CCCOc1ccc([C@@H]2[C@@H](C(=O)O)[C@H](c3ccc4c(c3)OCO4)CN2CC(=O)Nc2c(CC)cccc2CC)cc1` gave a remaining binding of 96% (cell-free assay; competition with immobilised ligand; 1 µM).
The activity vs control of `COc1cc(/C=C/C(=O)CC(=O)/C=C/c2ccc(O)c(OC)c2)ccc1O` is reported as 77% (enzyme activity; inhibitor; 1 µM).
The remaining signal of `COc1cc2ncnc(Nc3ccc(F)c(Cl)c3)c2cc1OCCCN1CCOCC1` is reported as 98.1% (cell-free assay; 0.5 µM).
The remaining activity of `COc1cc(Cl)c(C(=O)N[C@@H](CN[C@H]2CC[C@@H](N)CC2)Cc2ccc(C#N)cc2)cc1-c1ccc(CN[C@H](C)c2ccc(C)cc2)o1` is reported as 112% (enzyme activity; inhibitor; 1 µM).
`Cc1ccc(NC(=O)c2ccc(C)c(C(F)(F)F)c2)cc1C#Cc1nn(C2CCC(O)CC2)c2ncnc(N)c12` (stereo not shown) gave a remaining signal of 114% (cell-free assay; 10 µM).
The remaining signal of `C[C@@H]1CCN(C(=O)CC#N)C[C@@H]1N(C)c1ncnc2[nH]ccc12` is reported as 95.4% (cell-free assay; inhibitor; 0.5 µM).
With `C[C@@H]1CN(c2cc(-c3n[nH]c4ccc(OC5(C)CC5)cc34)ncn2)C[C@H](C)O1` the remaining binding was 100% (cell-free assay; competition with immobilised ligand; 0.1 µM).
For `CCCS(=O)(=O)Nc1ccc(F)c(C(=O)c2c[nH]c3ncc(-c4ccc(Cl)cc4)cc23)c1F`, the inhibition was < 10% (enzyme activity; inhibitor; 1 µM).
`COc1ccc2cc(OCC3(C(=O)O)CN(C(=O)c4ccc(F)cc4)C3)ccc2c1` has a remaining binding of 100% (cell-free assay; competition with immobilised ligand; 1 µM).
With `CN1CC(Oc2cnc(C#N)cc2-c2ccn3nc(NC(=O)C4CC4)cc3c2)C1` the inhibition was -2% (enzyme activity; inhibitor; 1 µM).
The inhibition of `CNC(=O)c1cc(Oc2ccc(NC(=O)Nc3ccc(Cl)c(C(F)(F)F)c3)cc2)ccn1` is reported as 5% (enzyme activity; inhibitor; 0.3 µM).
For `N#CCCc1ccc2c(c1)-c1[nH]c3ccc([N+](=O)[O-])cc3c1CC(=O)N2`, the remaining signal was 84.8% (cell-free assay; 0.5 µM).
The inhibition of `CS(=O)(=O)Nc1cccc(-c2csc(NC(=O)CSc3nc4nccnc4c(=O)n3CCc3ccccc3)n2)c1` is reported as 8% (enzyme activity; inhibitor; 10 µM).
With `O=C(NCCCC1CCCCC1)c1ccc(CNC(=O)c2cnn(-c3ccccc3)c2C(F)(F)F)cc1` the remaining binding was 96% (cell-free assay; competition with immobilised ligand; 0.1 µM).
The activity vs control of `Cc1cc(NC(=O)c2cccc3cc(-c4cccc5[nH]nc(N)c45)ccc23)ccc1F` is reported as 102% (enzyme activity; inhibitor; 0.1 µM).
The remaining binding of `CC1=C(C#N)[C@@H](c2ccc3[nH]nc(C)c3c2)C(C#N)=C(c2ccc(Cl)cc2)N1` is reported as 100% (cell-free assay; competition with immobilised ligand; 1 µM).
For `CC(C)(C)c1nc2c(s1)c1nc(N)ncc1c1ccc(NS(=O)(=O)c3c(F)cccc3F)c(F)c12`, the remaining activity was 104% (enzyme activity; inhibitor; radiometric; 1 µM).
